Screening results deposited in PubChem BioAssay by Johns Hopkins Ion Channel Center.
An excerpt weighted towards active compounds, which were near 2.3% of everything screened.
TRPC4 potent: positive allosteric modulators of TRPC4, primary screen, cell-based, mouse TRPC4beta, HEK293 mu-opioid, Fluo-4 calcium; DAMGO EC20, Fluo-4 Ca2+ flux; stronger effect = higher value; B-score at 10 µM; 0.42% of 310,000 active;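 active = B-score of calcium response area above 5 SD of library B-scores, with initial fluorescence ratio within 5 SD of library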
TRPC6 act: mouse TRPC6 channel activators, primary screen, cell-based, HEK293, membrane potential dye. AID 2550, 2010. Short transient receptor potential channel 6 (Mus musculus), Q61143. HEK293-TRPC6 membrane potential dye fluorescence; stronger effect = higher value. 0.13% of 310,000 active. B-score at 10 µM;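 active = B-score of the integrated fluorescence ratio above library mean plus 3 SD, and starting fluorescence ratio within library mean plus 5 SD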;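 note: higher score means more depolarization so channel activation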
Target sequence (Q61143 whole entry, looked up): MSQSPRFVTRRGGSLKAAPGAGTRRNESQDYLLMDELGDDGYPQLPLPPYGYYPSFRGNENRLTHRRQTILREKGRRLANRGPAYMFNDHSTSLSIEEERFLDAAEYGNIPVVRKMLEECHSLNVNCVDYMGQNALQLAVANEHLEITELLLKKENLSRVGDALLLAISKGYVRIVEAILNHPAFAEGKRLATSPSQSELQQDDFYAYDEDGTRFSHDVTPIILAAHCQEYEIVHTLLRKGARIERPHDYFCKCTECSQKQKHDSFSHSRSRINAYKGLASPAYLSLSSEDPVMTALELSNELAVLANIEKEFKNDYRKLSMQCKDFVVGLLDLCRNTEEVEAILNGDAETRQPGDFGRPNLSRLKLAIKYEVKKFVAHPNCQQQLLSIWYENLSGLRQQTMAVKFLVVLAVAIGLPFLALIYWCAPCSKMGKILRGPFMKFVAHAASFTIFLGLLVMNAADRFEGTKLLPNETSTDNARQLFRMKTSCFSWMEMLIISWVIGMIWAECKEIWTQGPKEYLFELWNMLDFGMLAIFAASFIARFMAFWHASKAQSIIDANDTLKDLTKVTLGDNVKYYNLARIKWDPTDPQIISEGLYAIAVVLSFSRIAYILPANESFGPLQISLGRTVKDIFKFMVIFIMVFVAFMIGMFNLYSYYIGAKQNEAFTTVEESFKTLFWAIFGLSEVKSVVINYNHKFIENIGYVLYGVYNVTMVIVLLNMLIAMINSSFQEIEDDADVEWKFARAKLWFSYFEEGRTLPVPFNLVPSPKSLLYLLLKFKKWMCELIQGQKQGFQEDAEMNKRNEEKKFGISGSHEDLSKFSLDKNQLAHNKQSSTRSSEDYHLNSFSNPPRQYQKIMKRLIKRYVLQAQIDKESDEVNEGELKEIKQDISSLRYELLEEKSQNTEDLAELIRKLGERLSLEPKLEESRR
TRPC4 act: activators of mouse TRPC4 channel, primary screen, Fluo4 calcium, HEK293 TRPC4beta/mu-opioid cells | Fluo4 calcium fluorescence; stronger effect = higher value | B-score at 10 µM | 0.49% of 310,000 active;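 active = B-score above 5 SD of library B-scores, and initial fluorescence ratio not above library mean plus 5 SD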;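 note: positive B-score marks a calcium rise read as TRPC4 activation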
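Assay system: HEK293 stable line with TRPC4beta plus mu-opioid receptor. Times: dye 45 min RT, read 110 s. Measured by: kinetic Fluo4 calcium fluorescence. Measure: B score of integrated ratio. Controls: assay buffer as low control, maximal DAMGO as high control.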
TRPC6 inh: mouse TRPC6 channel inhibitors, primary screen, cell-based, HEK293, membrane potential dye. ACh-evoked depolarization; stronger effect = lower value. B-score at 10 µM. 1.1% of 310,000 active;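 active = B-score under library mean minus 3 SD, initial fluorescence not abnormally high, positive integrated signal ratio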;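 note: B-score derived from integrated fluorescence ratio over the kinetic read; more negative B-score means stronger inhibition of depolarization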
TRPC4 block: inhibitors of mouse TRPC4 channel, primary screen, Fluo4 calcium, HEK293 TRPC4beta/mu-opioid cells. AID 2247, 2010. DAMGO-evoked Fluo4 calcium flux; stronger effect = lower value. Short transient receptor potential channel 4 (Mus musculus), Q9QUQ5. B-score at 10 µM. 0.39% of 300,000 active;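 active = B-score over 3 SD under the library average, no early fluorescence shift, positive overall ratio signal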
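System: stable TRPC4beta/mu-opioid receptor HEK293 cells; Dosing: single-point compound dosing; Measured by: Fluo4 Ca2+ flux fluorescence; Read-out basis: per-well B score of integrated baseline-normalized Fluo4 ratio.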
Of the large screens only hits and unclear results are named; the others gave an inactive call.

CN(C)C(CNC(C(=O)Nc1ccc(F)cc1)c1ccccc1)c1ccccc1 (stereo not given)	TRPC4 act 139
c1ccc(NC2=NCCN2CCC2CCCCC2)cc1	none
O=[N+]([O-])c1ccc(N2CCN(S(=O)(=O)c3ccccc3)CC2)cc1	none
Cc1cc(NC(=O)C(C)SCC(=O)N(C)CC(=O)Nc2ccc(Br)cc2C)no1 (stereo not given)	none
COc1ccc2oc(C(=O)OCC(=O)N(C)C3CCS(=O)(=O)C3)c(C)c2c1 (stereo not given)	none
FC(F)(F)c1cc(-c2ccccc2)nc(N2CCCCCC2)n1	none
O=C(CCc1ccccc1)NNC(=S)NC(=O)c1ccccc1	TRPC4 act 150
Cc1ccc(Cn2c(=N)c(C(=O)NC3CCCC3)cc3c(=O)n4ccccc4nc32)cc1	TRPC4 potent 78, TRPC4 act 66
CCCOc1cccc(C(=O)NCCNC(=O)c2ccco2)c1	TRPC4 block -6
C=CCn1c(O)c2ccc(C(=O)N=NC(=O)c3ccc(F)cc3)cc2c1O	none
Cc1onc(-c2ccccc2Cl)c1C(=O)Nc1ccc(S(=O)(=O)N2CCCC2)cc1	TRPC4 potent 10
COC/C=C/C1=CC2=CC(=O)C(C)(OC(=O)c3cnc4ccccc4n3)C(=O)C2=CO1 (stereo not given)	none
O=C(NCC1CCCO1)c1c(O)c2ccccc2[nH]c1=O (stereo not given)	none
COc1ccc(NS(=O)(=O)c2cccc(C(=O)NCC3(N(C)C)CCCCC3)c2)cc1	none
O=C(NCc1cccs1)C1CCCN1C(=O)Nc1ccccc1Cl (stereo not given)	none
Cc1noc(C)c1C(=O)N1CCC(C(=O)c2ccc(F)cc2F)CC1	none
Cc1ccc(-c2csc3ncnc(NCCN4CCOCC4)c23)cc1	TRPC4 block -6
COc1ccc(C(=O)Nc2ccc3oc(-c4cccc(Cl)c4)cc(=O)c3c2O)cc1	none
CCCCN=C(Nc1ccc(Cl)cc1)c1cccnc1	TRPC4 block -6
Cc1cc(N2CCN(c3ccccc3)CC2)nc2ccccc12	none
COc1ccc(NC(=O)CSCC(=O)Nc2nnc(C)s2)cc1	none
Cc1ccc(NC2CCCN(C(=O)c3cccc(-c4ncc[nH]4)c3)C2)cc1C (stereo not given)	none
COc1ccc(C2CC(=O)N3CN(c4ccc(C)c(Cl)c4)CSC3=C2C#N)cc1OC (stereo not given)	TRPC4 block -6
CN1CCN(c2ccc(NC(=O)COc3cccc4ccccc34)cc2)CC1	TRPC4 act 177
O=C(Nc1ccnn1C1CCN(CCCC2CCCC2)CC1)c1ccccc1Cl	TRPC4 block -8
COc1ccccc1N1CCN(Cc2cc(=O)c(OCC(=O)NC3CCCC3)co2)CC1	TRPC4 potent 108
CCCN1CCC(NC(=O)CCc2nnc(Cc3cc(OC)ccc3OC)o2)CC1	TRPC4 potent 10, TRPC4 act 55
CCOc1ccc(CNCCc2ccc(S(N)(=O)=O)cc2)cc1	none
Cc1cc(Cl)ccc1C(=O)C1CCCN(C(=O)c2cscn2)C1 (stereo not given)	none
CN1CCN(S(=O)(=O)c2ccc(-c3ccc(Cl)cc3)cc2)CC1	none
c1ccc(CNc2nc(-c3cccnc3)nc3ccccc23)cc1	none
Cc1ccc(/C=C2\SC(=S)N(CCCC(=O)NC3CCCC3)C2=O)cc1	none
CN1CCN(C2=Nc3cc(F)ccc3Cc3ccccc32)CC1	TRPC6 inh -5.2
CCCCN1C(=O)/C(=C2\SC(N3CCCCC3)=NC2=O)c2ccccc21	none
Cc1cn2c(=O)c(C(=O)NCc3ccc4c(c3)OCO4)cnc2s1	none
CCOCCCn1c(=N)c(C(=O)NCc2ccc3c(c2)OCO3)cc2c(=O)n3ccccc3nc21	TRPC6 inh -5.9
O=C(CSc1nnc(CCCN2C(=O)c3cccc4cccc(c34)C2=O)n1-c1ccccc1)NCCCN1CCOCC1	none
CCC(=O)c1cc2c(C)cc(=O)oc2c(C)c1OC(=O)C(C)C	TRPC4 block -6
O=C(Nc1nc(-c2ccccn2)cs1)c1cccc(-n2cnnn2)c1	TRPC4 potent 13
COc1ccc(-c2nc(CSCC(=O)NC3CC3)c(C)o2)cc1OC	none
CCCC(=O)NCc1cc(-c2nn(C)c(=O)c3ccccc23)ccc1OC	none
COCCNC(=O)C(c1ccccc1)N(Cc1cccs1)C(=O)Cn1nnc2ccccc21 (stereo not given)	none
CCOC(=O)c1cc2c(=O)n3ccccc3nc2n(CCOC)c1=NC(=O)C(C)(C)C	TRPC4 act 152
O=C(Nc1cccc2ncccc12)c1cccc(Br)c1	TRPC4 potent 14
Cc1ccc(NC(=O)CCN2CCC(Cc3ccccc3)CC2)cc1	TRPC4 act 96
O=C(COc1ccc(F)cc1)c1c(O)cc(O)cc1O	TRPC4 block -6
CCn1c(CC(=O)Nc2ccc(F)cc2)nnc1SCC(=O)Nc1nnc(C)s1	none
Cc1ncc(C[n+]2csc(CCOC(=O)CC34CC5CC(CC(C5)C3)C4)c2C)c(N)n1	none
Cc1ccc2occ(/C=N/NC(=O)[C@@H](N)Cc3ccccc3)c(=O)c2c1	TRPC4 potent 12
O=C(Nc1nnc(-c2ccccc2Cl)o1)c1nc2ccccc2s1	TRPC4 act 185
O=C(OCCCCN1C(=O)c2ccccc2C1=O)c1ccc(S(=O)(=O)N2CCCC2)cc1	TRPC4 potent 17
COc1ccc(-c2nc3ccccn3c2NCc2ccc3c(c2)OCO3)cc1	TRPC6 inh -5.28
COC(=O)C1=C(C)N(Cc2ccccc2)C(=O)N[C@H]1c1cccc(C(F)(F)F)c1	TRPC4 potent 10
O=C(c1ccccc1)N1CCN(c2ccc(N3CCOCC3)nn2)CC1	none
O=c1cc(/N=C/c2coc3c(ccc4ccccc43)c2=O)[nH]c(=S)[nH]1	none
COc1ccc(OC)c(CN2CCC(CO)(CCOc3ccccc3)CC2)c1	none
CC1Cc2ccccc2N1C(=O)CSc1nc2c(c(=O)n(C)c(=O)n2C)n1Cc1ccc(F)cc1 (stereo not given)	TRPC4 potent 49
Cc1ccc(-c2nn(-c3ccccc3)cc2CO)cc1	none
